For assay [1], the system named is Candida albicans. The experiment in a line: Antifungal activity against fluconazole resistant Candida albicans 167-2 by CLSI protocol based broth microdilution method. The class given is functional. In outline: (§1)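 Broth microdilution per CLSI M27-A3 against clinical C. albicans isolates. Strains sub-cultured at least twice on Tryptone Soya Agar, 37 °C, 48 h. Compounds dissolved in DMSO at 2000 μg mL–1 stock. Fluconazole positive control, plus culture, media and vehicle controls. Run in duplicate; MIC in μg mL–1.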

For assay [2], the system named is Candida albicans. The assay can be described thus: Antifungal activity against fluconazole susceptible Candida albicans 004gr by CLSI protocol based broth microdilution method. The format is functional. In outline: (§2)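 Clinical isolates and control strain subcultured at least twice on TSA, 37 °C, 48 h. MICs by CLSI M27-A3 broth microdilution; compounds dissolved in DMSO to 2000 μg mL–1 stock. Fluconazole positive control, culture, media and DMSO vehicle controls in each run. Duplicate experiments; MIC in μg mL–1.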

The test system of assay [3] is Candida albicans. The experiment in a line: Antifungal activity against Candida albicans ATCC 90028 by CLSI protocol based broth microdilution method. The class given is functional. In outline: as §2
In general terms: In broth dilution the organism is exposed to a series of concentrations in liquid medium.

Assay [4] concerns Candida albicans. The experiment in a line: Inhibition of ergosterol biosynthesis in fluconazole susceptible Candida albicans ATCC 90028 at 8 ug/ml relative to control. The format is functional. In outline: (§3)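 Total sterols quantified by alcoholic KOH extraction in cells grown in 50 ml TSB with compounds at MIC and ½ MIC; untreated and 8 μg mL–1 fluconazole controls. Spectral scan; ergosterol content from A281.5 and A230 absorbances, dilution factor and pellet weight, correcting for 24(28) DHE.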

In assay [5] the test system is Candida albicans. The assay can be described thus: Up regulation of ERG11 gene expression in fluconazole resistant Candida albicans A171 at 8 ug/ml after 2 hrs by qRT PCR analysis. The class given is functional, organism-based. In outline:
(§4)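 Cells exposed 2 h to test agents at MIC. Total RNA isolated, cDNA synthesized, qPCR for ERG11 with ACT1 as endogenous control. Triplicate independent experiments, reported as mean ± standard deviation.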

Assay [6] deals with Candida albicans. The assay can be described thus: Inhibition of ergosterol biosynthesis in fluconazole resistant Candida albicans A171 at 8 ug/ml relative to control. The format is functional. In short, it runs like this:
as §3

In assay [7] the test system is Candida albicans. The experiment in a line: Antifungal activity against fluconazole resistant Candida albicans A171 by CLSI protocol based broth microdilution method. The class given is functional. In outline: as §1
Assay [8] deals with Candida albicans. The experiment in a line: Antifungal activity against fluconazole susceptible Candida albicans 0079gr by CLSI protocol based broth microdilution method. The class given is functional. In short, it runs like this:
as §2

In assay [9] the test system is Candida albicans. The experiment in a line: Antifungal activity against fluconazole susceptible Candida albicans 002B1 by CLSI protocol based broth microdilution method. The class given is functional. In short, it runs like this: as §2
Assay [10] has as its system Candida albicans. The assay can be described thus: Antifungal activity against fluconazole resistant Candida albicans 167-1 by CLSI protocol based broth microdilution method. The class given is functional. In short, it runs like this: as §1
For assay [11], the system named is Candida albicans. The assay can be described thus: Antifungal activity against fluconazole susceptible Candida albicans 003gr by CLSI protocol based broth microdilution method. The class given is functional. In short, it runs like this: as §2
Assay [12] deals with Candida albicans. The experiment in a line: Antifungal activity against fluconazole susceptible Candida albicans 004B1 by CLSI protocol based broth microdilution method. The class given is functional. In short, it runs like this:
as §2

In assay [13] the test system is Candida albicans. The experiment in a line: Antifungal activity against fluconazole susceptible Candida albicans 0072gr by CLSI protocol based broth microdilution method. The class given is functional. In short, it runs like this: as §2
For assay [14], the system named is Candida albicans. The experiment in a line: Down regulation of ERG11 gene expression in fluconazole susceptible Candida albicans ATCC 90028 at 8 ug/ml after 2 hrs by qRT PCR analysis. The format is functional, organism-based. In short, it runs like this: as §4

The structures appear in SMILES notation. Converted amounts (≈) assume the structure as drawn. The source made the active and inactive calls. The calls are words filed in the database; no cut-off is given here.

What is called MIC is the lowest concentration found to suppress growth. A high value points to a need for much substance. The term inhibition denotes the drop in the measured response relative to a control, in per cent.

In the case of `OC(Cn1cncn1)(Cn1cncn1)c1ccc(F)cc1F` [FLUCONAZOLE], the MIC in [1] lay within 125 to 500 µg/mL (≈ 408 to 1630 µM); in [2], 2 to 8 µg/mL (≈ 6.53 to 26.1 µM); in [3], 2 to 8 µg/mL (≈ 6.53 to 26.1 µM); in assay [7] it was 125 to 500 µg/mL (≈ 408 to 1630 µM); in assay [8], 2 to 8 µg/mL (≈ 6.53 to 26.1 µM); in assay [9], 2 to 8 µg/mL (≈ 6.53 to 26.1 µM). Besides, the MIC in assay [10] was in the range of 125 to 500 µg/mL (≈ 408 to 1630 µM); in assay [11] it was 2 to 8 µg/mL (≈ 6.53 to 26.1 µM); in assay [12] it was 2 to 8 µg/mL (≈ 6.53 to 26.1 µM); in [13], 2 to 8 µg/mL (≈ 6.53 to 26.1 µM). The inhibition at 8 µg/mL turned out to be 100% in [4] and 11% in assay [6]. Moreover, the result in assay [5] was inactive. Moreover, the inhibition entry in assay [14] is “Active”.
